Results: ChEMBL document CHEMBL3861950, “Design, synthesis and evaluation of novel 19F magnetic resonance sensitive protein tyrosine phosphatase inhibitors” (Medchemcomm, 2016)

Experiments:
[1] = biological target: T1, Receptor-type tyrosine-protein phosphatase C (Homo sapiens, UniProt P08575); test: Inhibition of recombinant CD45 (unknown origin) using pNPP as substrate by spectrophotometric method
T1 sequence (P08575 whole entry): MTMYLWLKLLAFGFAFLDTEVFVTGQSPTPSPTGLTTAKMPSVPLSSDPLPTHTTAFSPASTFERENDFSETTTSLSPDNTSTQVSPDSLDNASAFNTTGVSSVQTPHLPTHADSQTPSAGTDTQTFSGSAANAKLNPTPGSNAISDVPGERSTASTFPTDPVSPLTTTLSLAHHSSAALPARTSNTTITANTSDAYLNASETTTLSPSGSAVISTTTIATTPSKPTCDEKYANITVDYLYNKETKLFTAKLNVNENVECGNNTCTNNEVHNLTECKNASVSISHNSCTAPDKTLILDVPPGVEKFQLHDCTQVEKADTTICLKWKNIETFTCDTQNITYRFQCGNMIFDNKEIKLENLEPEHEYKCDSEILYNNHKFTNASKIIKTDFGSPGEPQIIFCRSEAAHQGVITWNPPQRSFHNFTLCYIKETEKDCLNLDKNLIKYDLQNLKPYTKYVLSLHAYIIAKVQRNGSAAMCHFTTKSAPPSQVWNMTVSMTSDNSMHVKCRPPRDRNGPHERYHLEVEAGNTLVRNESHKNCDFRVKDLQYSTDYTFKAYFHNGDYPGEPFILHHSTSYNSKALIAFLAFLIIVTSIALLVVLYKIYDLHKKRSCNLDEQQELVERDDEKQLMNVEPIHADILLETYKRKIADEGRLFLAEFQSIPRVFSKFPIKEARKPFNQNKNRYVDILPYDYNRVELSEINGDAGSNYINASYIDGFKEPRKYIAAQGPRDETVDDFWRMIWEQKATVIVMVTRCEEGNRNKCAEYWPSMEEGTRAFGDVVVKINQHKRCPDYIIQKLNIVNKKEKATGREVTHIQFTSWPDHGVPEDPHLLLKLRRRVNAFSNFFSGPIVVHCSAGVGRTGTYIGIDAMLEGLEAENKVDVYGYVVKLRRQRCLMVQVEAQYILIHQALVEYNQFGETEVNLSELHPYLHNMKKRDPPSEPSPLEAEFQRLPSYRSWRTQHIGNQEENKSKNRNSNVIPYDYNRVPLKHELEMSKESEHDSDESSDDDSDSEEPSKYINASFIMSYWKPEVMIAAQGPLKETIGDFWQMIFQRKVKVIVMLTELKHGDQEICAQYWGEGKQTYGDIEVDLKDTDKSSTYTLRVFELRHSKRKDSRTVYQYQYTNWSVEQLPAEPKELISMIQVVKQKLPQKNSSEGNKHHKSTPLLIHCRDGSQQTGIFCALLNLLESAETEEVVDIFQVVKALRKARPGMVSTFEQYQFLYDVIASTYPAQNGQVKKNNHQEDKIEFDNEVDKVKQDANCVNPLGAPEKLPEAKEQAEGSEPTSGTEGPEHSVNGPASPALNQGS
Outline: (§1)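 Recombinant PTP prepared in-house, assayed with pNPP substrate in 50 mM 3,3-dimethylglutarate buffer pH 7.0 containing 1 mM EDTA and 150 mM NaCl at 25 °C, in 96-well format. p-Nitrophenol product was quantified by absorbance at 405 nm. Non-enzymatic pNPP hydrolysis was corrected using a no-enzyme control.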

[2] = biological target: Tyrosine-protein phosphatase non-receptor type 13 (Homo sapiens, UniProt Q12923); test: Inhibition of recombinant FAP1 (unknown origin) using pNPP as substrate by spectrophotometric method; outline: as §1
[3] = Inhibition of recombinant Mycobacterium tuberculosis PTPB using pNPP as substrate by spectrophotometric method
Outline: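 Recombinant enzyme made in-house. Substrate pNPP in 50 mM 3,3-dimethylglutarate buffer, pH 7.0, with 1 mM EDTA and 150 mM NaCl, at 25 °C, screened in 96-well format. p-Nitrophenol product read at 405 nm. Non-enzymatic pNPP hydrolysis was corrected using a control without enzyme.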

[4] = biological target: T2, Tyrosine-protein phosphatase non-receptor type 11 (Homo sapiens, UniProt Q06124); test: Inhibition of recombinant SHP2 (unknown origin) using pNPP as substrate by spectrophotometric method; outline: as §1
T2 sequence (Q06124 whole entry): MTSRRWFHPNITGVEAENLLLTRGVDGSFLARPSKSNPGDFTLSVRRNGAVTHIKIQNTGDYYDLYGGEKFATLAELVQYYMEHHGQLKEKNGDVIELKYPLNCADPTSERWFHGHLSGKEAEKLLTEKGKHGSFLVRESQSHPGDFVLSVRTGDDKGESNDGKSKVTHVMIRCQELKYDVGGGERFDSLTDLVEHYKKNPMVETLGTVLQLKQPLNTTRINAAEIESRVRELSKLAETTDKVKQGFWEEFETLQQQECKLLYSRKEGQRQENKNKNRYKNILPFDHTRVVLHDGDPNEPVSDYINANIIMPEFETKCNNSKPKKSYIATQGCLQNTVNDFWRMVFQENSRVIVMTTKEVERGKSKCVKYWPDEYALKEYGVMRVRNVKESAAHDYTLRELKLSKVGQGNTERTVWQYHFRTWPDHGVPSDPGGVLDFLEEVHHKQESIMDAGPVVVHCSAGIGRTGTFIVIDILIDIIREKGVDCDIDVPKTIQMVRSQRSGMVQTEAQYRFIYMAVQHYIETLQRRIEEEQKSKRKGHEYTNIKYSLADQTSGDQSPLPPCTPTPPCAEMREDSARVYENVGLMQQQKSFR

[5] = biological target: T3, Tyrosine-protein phosphatase non-receptor type 22 (Homo sapiens, UniProt Q9Y2R2); test: Inhibition of recombinant LYP (unknown origin) using pNPP as substrate by spectrophotometric method; outline: as §1
T3 sequence (Q9Y2R2 whole entry): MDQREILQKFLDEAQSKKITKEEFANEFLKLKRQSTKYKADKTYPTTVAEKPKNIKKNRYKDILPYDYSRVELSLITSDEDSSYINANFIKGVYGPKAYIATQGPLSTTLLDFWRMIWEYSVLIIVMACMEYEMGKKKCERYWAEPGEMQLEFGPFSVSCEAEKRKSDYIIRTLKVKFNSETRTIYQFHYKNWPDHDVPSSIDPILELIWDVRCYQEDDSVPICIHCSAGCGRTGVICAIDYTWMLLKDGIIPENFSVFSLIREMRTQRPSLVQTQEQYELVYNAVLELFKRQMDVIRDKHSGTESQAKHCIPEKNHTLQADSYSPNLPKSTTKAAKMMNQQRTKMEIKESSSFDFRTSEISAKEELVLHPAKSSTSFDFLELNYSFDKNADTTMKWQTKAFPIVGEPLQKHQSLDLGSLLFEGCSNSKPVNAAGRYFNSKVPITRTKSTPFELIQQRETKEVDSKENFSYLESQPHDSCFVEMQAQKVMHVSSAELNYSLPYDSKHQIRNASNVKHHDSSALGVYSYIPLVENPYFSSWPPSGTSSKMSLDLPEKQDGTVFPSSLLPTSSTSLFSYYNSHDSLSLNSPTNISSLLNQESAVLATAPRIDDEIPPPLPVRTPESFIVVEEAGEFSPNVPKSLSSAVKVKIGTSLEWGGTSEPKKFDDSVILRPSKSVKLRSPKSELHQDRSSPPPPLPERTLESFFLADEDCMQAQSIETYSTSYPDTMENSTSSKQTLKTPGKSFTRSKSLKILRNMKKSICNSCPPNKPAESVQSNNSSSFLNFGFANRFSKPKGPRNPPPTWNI

[6] = biological target: T4, Tyrosine-protein phosphatase non-receptor type 1 (Homo sapiens, UniProt P18031); test: Inhibition of recombinant PTP1B (unknown origin) using pNPP as substrate by spectrophotometric method; outline: as §1
T4 sequence (P18031 whole entry): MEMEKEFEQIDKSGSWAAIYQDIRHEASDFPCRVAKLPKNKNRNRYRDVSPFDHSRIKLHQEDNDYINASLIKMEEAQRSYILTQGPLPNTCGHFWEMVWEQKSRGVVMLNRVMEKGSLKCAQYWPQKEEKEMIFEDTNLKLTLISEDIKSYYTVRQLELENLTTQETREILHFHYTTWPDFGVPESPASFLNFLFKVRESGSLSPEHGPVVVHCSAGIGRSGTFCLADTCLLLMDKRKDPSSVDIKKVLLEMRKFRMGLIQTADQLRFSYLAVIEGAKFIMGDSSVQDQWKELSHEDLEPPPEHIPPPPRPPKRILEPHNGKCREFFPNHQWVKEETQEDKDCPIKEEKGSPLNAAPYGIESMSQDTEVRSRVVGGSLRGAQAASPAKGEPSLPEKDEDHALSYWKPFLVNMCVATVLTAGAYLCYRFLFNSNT

Chain of Tyrosine-protein phosphatase non-receptor type 13 (Q12923 whole entry): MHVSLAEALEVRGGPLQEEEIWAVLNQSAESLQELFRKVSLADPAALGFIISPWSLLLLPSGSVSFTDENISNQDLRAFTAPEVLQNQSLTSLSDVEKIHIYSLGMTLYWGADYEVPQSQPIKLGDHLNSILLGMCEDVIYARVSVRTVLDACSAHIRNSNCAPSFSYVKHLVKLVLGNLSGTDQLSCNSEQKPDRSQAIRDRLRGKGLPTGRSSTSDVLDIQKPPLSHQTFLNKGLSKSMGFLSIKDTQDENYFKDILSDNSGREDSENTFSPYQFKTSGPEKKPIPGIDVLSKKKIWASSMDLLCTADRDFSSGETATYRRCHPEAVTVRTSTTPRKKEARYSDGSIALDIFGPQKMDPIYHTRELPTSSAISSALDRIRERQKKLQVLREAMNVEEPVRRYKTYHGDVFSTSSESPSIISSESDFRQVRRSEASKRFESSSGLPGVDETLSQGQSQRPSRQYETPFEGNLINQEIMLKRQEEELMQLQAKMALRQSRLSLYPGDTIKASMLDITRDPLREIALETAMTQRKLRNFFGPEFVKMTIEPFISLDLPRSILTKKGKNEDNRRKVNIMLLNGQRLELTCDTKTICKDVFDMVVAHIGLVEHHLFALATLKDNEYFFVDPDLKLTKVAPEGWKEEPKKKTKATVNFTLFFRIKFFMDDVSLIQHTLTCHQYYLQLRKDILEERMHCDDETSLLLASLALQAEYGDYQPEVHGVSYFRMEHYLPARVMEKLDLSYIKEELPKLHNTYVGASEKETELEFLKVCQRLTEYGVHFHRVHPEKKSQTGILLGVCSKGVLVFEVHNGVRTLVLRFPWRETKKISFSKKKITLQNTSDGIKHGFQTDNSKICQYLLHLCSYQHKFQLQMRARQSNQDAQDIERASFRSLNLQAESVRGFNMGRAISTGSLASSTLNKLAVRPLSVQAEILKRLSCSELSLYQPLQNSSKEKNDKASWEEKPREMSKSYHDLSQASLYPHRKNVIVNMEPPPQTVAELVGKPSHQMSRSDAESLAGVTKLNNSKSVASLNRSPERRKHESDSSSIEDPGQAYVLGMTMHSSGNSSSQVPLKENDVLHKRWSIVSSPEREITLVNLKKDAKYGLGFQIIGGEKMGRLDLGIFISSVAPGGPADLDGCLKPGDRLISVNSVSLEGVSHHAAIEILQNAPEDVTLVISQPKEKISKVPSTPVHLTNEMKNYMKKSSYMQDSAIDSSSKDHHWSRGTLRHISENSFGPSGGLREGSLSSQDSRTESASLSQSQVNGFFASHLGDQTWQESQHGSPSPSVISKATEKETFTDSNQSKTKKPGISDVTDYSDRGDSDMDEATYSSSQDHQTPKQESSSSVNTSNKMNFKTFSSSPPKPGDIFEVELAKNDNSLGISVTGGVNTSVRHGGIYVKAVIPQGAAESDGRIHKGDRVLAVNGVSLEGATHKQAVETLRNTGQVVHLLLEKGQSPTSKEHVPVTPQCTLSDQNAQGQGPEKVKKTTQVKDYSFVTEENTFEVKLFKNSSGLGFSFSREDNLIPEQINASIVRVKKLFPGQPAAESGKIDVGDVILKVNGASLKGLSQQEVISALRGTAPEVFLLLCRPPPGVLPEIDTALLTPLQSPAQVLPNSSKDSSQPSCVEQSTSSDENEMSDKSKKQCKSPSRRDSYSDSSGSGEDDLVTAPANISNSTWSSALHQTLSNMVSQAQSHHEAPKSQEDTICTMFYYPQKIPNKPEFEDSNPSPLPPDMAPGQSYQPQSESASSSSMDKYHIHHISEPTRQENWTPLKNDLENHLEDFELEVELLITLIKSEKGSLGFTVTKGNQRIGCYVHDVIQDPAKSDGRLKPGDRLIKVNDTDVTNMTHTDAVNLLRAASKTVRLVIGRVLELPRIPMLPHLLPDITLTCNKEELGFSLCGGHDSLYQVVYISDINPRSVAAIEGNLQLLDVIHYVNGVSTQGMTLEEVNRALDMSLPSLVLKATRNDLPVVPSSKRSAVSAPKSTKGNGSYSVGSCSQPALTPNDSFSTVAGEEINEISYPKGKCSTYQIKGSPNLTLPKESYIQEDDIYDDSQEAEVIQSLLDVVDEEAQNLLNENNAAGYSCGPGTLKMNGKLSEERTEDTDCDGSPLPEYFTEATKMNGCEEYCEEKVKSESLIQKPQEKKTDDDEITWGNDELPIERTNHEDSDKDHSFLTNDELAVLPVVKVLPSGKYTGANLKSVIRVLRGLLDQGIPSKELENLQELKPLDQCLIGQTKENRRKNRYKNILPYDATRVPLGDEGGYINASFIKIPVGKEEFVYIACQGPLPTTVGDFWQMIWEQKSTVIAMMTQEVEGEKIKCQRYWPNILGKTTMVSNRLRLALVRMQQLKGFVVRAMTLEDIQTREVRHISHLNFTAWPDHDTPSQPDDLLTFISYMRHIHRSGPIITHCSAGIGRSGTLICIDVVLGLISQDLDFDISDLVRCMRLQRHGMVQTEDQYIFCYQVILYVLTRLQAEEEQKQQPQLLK

| SMILES | IC50 [1] [µM] | IC50 [2] [µM] | IC50 [3] [µM] | IC50 [4] [µM] | IC50 [5] [µM] | IC50 [6] [µM] |
| --- | --- | --- | --- | --- | --- | --- |
| O=C(COc1ccc2cc(C(O)(C(F)(F)F)C(F)(F)F)c(O)cc2c1)Nc1ccccc1 | > 20 | > 20 | 14.4 | 19 | > 20 | – |
| O=C(COc1ccc2cc(C(O)(C(F)(F)F)C(F)(F)F)c(O)cc2c1)N1c2ccccc2Sc2ccccc21 | 2.8 | 2.2 | 2.9 | 3.2 | 3.4 | 6.6 |
| O=C(COc1ccc2cc(C(O)(C(F)(F)F)C(F)(F)F)c(O)cc2c1)NCc1ccc(F)cc1 | > 20 | > 20 | > 20 | > 20 | > 20 | > 20 |
| O=C(COc1ccc2cc(C(O)(C(F)(F)F)C(F)(F)F)c(O)cc2c1)NC1CC1 | > 20 | > 20 | > 20 | > 20 | > 20 | > 20 |
| Oc1ccc(-c2ccccc2)cc1C(O)(C(F)(F)F)C(F)(F)F | > 500 | > 500 | 351 | 392 | > 500 | > 500 |
| O=C(COc1ccc2cc(C(O)(C(F)(F)F)C(F)(F)F)c(O)cc2c1)NC12CC3CC(CC(C3)C1)C2 | 7.6 | 7.4 | > 20 | 9 | 10.1 | 14.7 |
| O=C(COc1ccc2cc(C(O)(C(F)(F)F)C(F)(F)F)c(O)cc2c1)N(c1ccccc1)c1ccccc1 | 14.9 | 12.4 | > 20 | 19.5 | 20.6 | > 20 |
| Oc1c(-c2ccccc2)cccc1C(O)(C(F)(F)F)C(F)(F)F | 157 | 449 | 148 | 136 | 268 | 422 |
| CC(C)c1ccc(NC(=O)COc2ccc3cc(C(O)(C(F)(F)F)C(F)(F)F)c(O)cc3c2)cc1 | 7.8 | 6.5 | 7.3 | 8.5 | 8.8 | 17.2 |
| Oc1cc2ccccc2cc1C(O)(C(F)(F)F)C(F)(F)F | 112 | 128 | 106 | 115 | 134 | 260 |
| Oc1c(C(O)(C(F)(F)F)C(F)(F)F)ccc2ccccc12 | > 500 | > 500 | > 500 | > 500 | > 500 | > 500 |
| O=C(COc1ccc2cc(C(O)(C(F)(F)F)C(F)(F)F)c(O)cc2c1)Nc1ccc(N2CCOCC2)cc1 | > 20 | > 20 | > 20 | > 20 | > 20 | > 20 |
| COc1ccc(CNC(=O)COc2ccc3cc(C(O)(C(F)(F)F)C(F)(F)F)c(O)cc3c2)cc1OC | > 20 | > 20 | 18.1 | > 20 | > 20 | > 20 |
| CCN(CC)C(=O)COc1ccc2cc(C(O)(C(F)(F)F)C(F)(F)F)c(O)cc2c1 | > 20 | > 20 | > 20 | > 20 | > 20 | > 20 |
| O=C(COc1ccc2cc(C(O)(C(F)(F)F)C(F)(F)F)c(O)cc2c1)NCCc1ccc(Cl)cc1Cl | 5.2 | 4.3 | 5.1 | 6.7 | 6.9 | 12.6 |
| O=C(COc1ccc2cc(C(O)(C(F)(F)F)C(F)(F)F)c(O)cc2c1)Nc1ccc(-c2ccccc2)cc1 | 3.4 | 2.8 | 4.8 | 3.5 | > 20 | > 20 |
| O=C(COc1ccc2cc(C(O)(C(F)(F)F)C(F)(F)F)c(O)cc2c1)Nc1nc2ccccc2s1 | 10.9 | 9.9 | 2.6 | 12.8 | 14.3 | > 20 |
| Oc1cc(-c2ccccc2)ccc1C(O)(C(F)(F)F)C(F)(F)F | > 500 | > 500 | > 500 | > 500 | > 500 | > 500 |
| OC(c1ccccc1)(C(F)(F)F)C(F)(F)F | > 500 | > 500 | > 500 | > 500 | > 500 | > 500 |
| Cc1ccc(O)c(C(O)(C(F)(F)F)C(F)(F)F)c1 | 207 | 454 | 180 | 202 | 303 | 360 |
